Activity calls are given as the source filed them. No cut-off for these calls is given here.
How the values were obtained:
Homo sapiens [1] = species: Homo sapiens; test: Selectivity index, ratio of IC50 for human HDAC3 to IC50 for human HDAC6
Homo sapiens [2] = species: Homo sapiens; test: Selectivity index, ratio of IC50 for human HDAC8 to IC50 for human HDAC6
Homo sapiens [3] = species: Homo sapiens; test: Selectivity index, ratio of IC50 for human HDAC1 to IC50 for human HDAC6
Histone deacetylase 1 = Histone deacetylase 1 (Homo sapiens, UniProt Q13547); test: Inhibition of human HDAC1 using RHKKAc peptide as substrate
Histone deacetylase 2 = Histone deacetylase 2 (Homo sapiens, UniProt Q92769); test: Inhibition of human HDAC2 using RHKKAc peptide as substrate
Homo sapiens [4] = species: Homo sapiens; test: Selectivity index, ratio of IC50 for human HDAC10 to IC50 for human HDAC6
Homo sapiens [5] = species: Homo sapiens; test: Selectivity index, ratio of IC50 for human HDAC2 to IC50 for human HDAC6
[6] = molecular target: T1, Protein deacetylase HDAC6 (Mus musculus) (UniProt Q9Z2V5); test: Inhibition of HDAC6 in mouse Neuro-2a cells transfected with pCAX FLAG APP and pRK5-EGFP-Tau P301L plasmids assessed as inhibition of Tau P301L mutant phosphorylation at Ser396 residue at 1 uM after 24 hrs by Western blot analysis; assay type: cell-based
T1 sequence (whole entry): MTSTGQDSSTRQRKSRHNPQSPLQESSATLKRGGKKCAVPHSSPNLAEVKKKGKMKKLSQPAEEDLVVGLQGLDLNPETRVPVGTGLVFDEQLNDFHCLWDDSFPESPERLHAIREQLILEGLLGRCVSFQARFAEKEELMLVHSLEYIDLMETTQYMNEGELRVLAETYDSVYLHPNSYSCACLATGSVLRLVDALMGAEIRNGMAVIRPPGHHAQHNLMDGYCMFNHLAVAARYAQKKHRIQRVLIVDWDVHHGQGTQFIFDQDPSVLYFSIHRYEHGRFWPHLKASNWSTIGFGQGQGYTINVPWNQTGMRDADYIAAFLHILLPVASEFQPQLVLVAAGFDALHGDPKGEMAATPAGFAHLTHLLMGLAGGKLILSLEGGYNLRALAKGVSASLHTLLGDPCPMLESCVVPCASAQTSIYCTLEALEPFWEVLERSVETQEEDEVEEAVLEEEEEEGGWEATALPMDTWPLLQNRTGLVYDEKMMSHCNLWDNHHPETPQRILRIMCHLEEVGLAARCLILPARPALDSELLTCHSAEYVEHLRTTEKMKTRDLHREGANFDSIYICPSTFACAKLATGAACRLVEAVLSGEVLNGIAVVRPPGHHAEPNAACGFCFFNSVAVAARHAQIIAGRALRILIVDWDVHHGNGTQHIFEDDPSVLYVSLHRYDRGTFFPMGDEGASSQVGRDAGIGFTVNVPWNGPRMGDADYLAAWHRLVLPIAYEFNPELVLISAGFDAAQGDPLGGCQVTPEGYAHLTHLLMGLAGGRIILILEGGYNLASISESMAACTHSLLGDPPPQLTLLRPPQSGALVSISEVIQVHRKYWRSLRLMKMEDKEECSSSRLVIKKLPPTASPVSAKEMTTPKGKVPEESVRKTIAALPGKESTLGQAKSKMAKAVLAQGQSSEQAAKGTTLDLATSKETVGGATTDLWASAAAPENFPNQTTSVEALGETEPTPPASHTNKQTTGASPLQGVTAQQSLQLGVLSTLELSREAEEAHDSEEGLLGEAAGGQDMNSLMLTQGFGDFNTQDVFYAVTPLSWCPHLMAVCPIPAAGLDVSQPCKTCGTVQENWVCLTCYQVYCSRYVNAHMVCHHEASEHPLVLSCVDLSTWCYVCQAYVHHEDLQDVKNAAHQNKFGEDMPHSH
How it was run: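 SH-SY5Y or Neuro-2a cells cotransfected 24 h with pCAX APP695 and pRK5-EGFP-Tau P301L, then treated 24 h at 1 µM. 20 µg lysate protein immunoblotted for APP and phospho-tau Ser396/Ser404. Mean ± STD of three independent experiments; Student's t-test.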

[7] = molecular target: T2, Polyamine deacetylase HDAC10 (Homo sapiens, UniProt Q969S8); test: Inhibition of human HDAC10 using RHKKAc peptide as substrate
T2 sequence (Q969S8 whole entry): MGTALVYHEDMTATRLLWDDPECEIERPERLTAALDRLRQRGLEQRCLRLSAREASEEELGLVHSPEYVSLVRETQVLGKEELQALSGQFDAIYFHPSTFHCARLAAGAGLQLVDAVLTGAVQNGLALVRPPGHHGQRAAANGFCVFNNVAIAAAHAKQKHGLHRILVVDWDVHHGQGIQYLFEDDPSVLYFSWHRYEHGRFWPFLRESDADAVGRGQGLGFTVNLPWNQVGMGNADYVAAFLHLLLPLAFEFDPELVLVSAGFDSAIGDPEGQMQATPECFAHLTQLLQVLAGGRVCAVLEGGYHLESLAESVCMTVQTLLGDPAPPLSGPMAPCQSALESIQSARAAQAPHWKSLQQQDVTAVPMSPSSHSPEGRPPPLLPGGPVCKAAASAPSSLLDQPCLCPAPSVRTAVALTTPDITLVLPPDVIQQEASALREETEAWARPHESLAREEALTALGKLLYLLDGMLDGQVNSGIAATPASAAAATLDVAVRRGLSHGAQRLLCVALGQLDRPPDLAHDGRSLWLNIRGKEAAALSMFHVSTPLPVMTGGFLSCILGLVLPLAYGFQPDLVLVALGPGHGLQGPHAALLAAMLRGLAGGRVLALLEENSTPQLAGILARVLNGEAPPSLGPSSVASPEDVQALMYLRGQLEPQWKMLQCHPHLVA

Histone deacetylase 8 = molecular target: T3, Histone deacetylase 8 (Homo sapiens, UniProt Q9BY41); test: Inhibition of human HDAC8 using RHKAcKAc peptide as substrate
T3 sequence (Q9BY41 whole entry): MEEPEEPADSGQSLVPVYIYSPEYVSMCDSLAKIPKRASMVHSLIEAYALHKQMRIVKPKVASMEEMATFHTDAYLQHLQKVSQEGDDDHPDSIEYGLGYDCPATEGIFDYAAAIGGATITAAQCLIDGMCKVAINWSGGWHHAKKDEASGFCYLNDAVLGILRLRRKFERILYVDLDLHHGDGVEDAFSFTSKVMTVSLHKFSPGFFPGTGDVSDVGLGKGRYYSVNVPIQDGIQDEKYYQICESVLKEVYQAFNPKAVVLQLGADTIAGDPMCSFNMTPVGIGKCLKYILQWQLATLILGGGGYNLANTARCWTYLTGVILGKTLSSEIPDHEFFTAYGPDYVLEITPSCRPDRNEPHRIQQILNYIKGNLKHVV

Histone deacetylase 3 = Histone deacetylase 3 (Homo sapiens, UniProt O15379)
Chain of Histone deacetylase 3 (O15379 whole entry): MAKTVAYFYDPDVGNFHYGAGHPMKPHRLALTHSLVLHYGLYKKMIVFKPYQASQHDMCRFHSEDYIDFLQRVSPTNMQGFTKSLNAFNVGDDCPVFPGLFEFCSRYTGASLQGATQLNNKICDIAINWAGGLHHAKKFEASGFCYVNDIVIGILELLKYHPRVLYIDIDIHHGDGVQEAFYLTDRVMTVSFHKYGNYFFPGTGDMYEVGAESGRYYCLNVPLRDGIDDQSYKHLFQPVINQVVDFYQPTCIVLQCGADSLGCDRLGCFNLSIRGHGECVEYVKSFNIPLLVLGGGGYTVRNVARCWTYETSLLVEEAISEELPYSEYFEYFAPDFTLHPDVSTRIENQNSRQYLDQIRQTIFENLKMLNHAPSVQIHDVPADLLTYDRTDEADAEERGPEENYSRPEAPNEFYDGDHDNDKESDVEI

Chain of Histone deacetylase 2 (Q92769 whole entry): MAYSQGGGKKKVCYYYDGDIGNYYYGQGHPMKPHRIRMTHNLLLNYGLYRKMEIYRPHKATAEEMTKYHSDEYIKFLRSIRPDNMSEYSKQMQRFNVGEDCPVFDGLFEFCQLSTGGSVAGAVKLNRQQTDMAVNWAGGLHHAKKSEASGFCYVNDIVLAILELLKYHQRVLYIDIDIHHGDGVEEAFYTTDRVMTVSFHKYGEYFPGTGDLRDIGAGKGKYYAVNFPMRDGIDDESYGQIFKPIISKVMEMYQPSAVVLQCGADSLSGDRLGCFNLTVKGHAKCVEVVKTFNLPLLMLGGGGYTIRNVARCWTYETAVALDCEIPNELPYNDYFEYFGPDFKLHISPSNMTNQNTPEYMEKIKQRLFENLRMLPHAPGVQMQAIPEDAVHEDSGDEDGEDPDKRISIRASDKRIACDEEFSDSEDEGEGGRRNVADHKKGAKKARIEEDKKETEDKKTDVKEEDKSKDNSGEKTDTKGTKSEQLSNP
Chain of Histone deacetylase 1 (Q13547 whole entry): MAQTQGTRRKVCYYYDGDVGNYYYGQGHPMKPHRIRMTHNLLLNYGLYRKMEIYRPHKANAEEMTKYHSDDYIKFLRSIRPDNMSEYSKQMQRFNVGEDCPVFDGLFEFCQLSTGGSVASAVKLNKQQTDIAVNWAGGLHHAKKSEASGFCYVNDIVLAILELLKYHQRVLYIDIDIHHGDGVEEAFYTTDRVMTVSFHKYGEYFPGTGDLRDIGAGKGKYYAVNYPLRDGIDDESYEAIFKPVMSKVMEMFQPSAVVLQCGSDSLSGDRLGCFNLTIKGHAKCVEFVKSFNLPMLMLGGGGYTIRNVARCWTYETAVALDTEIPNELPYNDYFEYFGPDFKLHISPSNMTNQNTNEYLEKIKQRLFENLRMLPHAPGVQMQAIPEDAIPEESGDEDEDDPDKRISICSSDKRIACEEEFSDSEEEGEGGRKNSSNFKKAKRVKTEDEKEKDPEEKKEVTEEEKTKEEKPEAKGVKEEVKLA

Work on `O=C(NO)c1ccc(Cn2ccc3cc(C(=O)c4ccc(F)cc4)ccc32)cc1` yielded a Ratio IC50 (Homo sapiens [1]) of 476, a Ratio IC50 (Homo sapiens [2]) of 134 and a Ratio IC50 (Homo sapiens [3]) of 357. It also gave an IC50 (Histone deacetylase 1) of 3.3 µM, an IC50 (Histone deacetylase 2) of 5.11 µM and a Ratio IC50 (Homo sapiens [4]) of over 10800. For the same compound, the Ratio IC50 (Homo sapiens [5]) was 552, the inhibition [6] was “Active” and the IC50 [7] was over 100 µM. The IC50 (Histone deacetylase 8) was 1.24 µM and the IC50 (Histone deacetylase 3) was 4.4 µM.

Compound `COc1ccc(C(=O)c2ccc3c(ccn3Cc3ccc(C(=O)NO)cc3)c2)cc1` has a Ratio IC50 (Homo sapiens [1]) of 1060, a Ratio IC50 (Homo sapiens [2]) of 165 and a Ratio IC50 (Homo sapiens [3]) of 559. The IC50 (Histone deacetylase 1) was 2.19 µM, the IC50 (Histone deacetylase 2) was 0.568 µM and the Ratio IC50 (Homo sapiens [4]) was 15300. The Ratio IC50 (Homo sapiens [5]) was 145, the inhibition [6] was “Active” and the IC50 [7] was 59.8 µM. For the same compound, the IC50 (Histone deacetylase 8) was 0.646 µM and the IC50 (Histone deacetylase 3) was 4.15 µM.

Compound `O=C(NO)c1ccc(Cn2ccc3cc(C(=O)c4ccc(Cl)cc4)ccc32)cc1` has a Ratio IC50 (Homo sapiens [1]) of 984, a Ratio IC50 (Homo sapiens [2]) of 158 and a Ratio IC50 (Homo sapiens [3]) of 710. The IC50 (Histone deacetylase 1) was 4.78 µM, the IC50 (Histone deacetylase 2) was 2.1 µM and the Ratio IC50 (Homo sapiens [4]) was over 14900. For the same compound, the Ratio IC50 (Homo sapiens [5]) was 312, the inhibition [6] was “Active” and the IC50 [7] was over 100 µM. For the same compound, the IC50 (Histone deacetylase 8) was 1.06 µM and the IC50 (Histone deacetylase 3) was 6.62 µM.

From ChEMBL document CHEMBL4196108, “5-Aroylindoles Act as Selective Histone Deacetylase 6 Inhibitors Ameliorating Alzheimer's Disease Phenotypes” (J Med Chem, 2018)
